Experimental data as given in ChEMBL document CHEMBL1932986, “Synthesis and in vitro antimycobacterial activity of compounds derived from (R)- and (S)-2-amino-1-butanol - The crucial role of the configuration” (Eur J Med Chem, 2012).

How the values were obtained:
Bacillus mycoides [1] = assay: Antibacterial activity against Bacillus mycoides DSMZ 274 at 4 mg/ml after 24 hrs by agar diffusion test; assay type: functional, organism-based
How it was run: (§1)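 Agar diffusion: bacteria grown 24 h at 37 °C on nutrient agar; wells cut in the seeded agar are filled with compound solution in DMSO. Read-out is the diameter of the clear zone around the application point.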

Bacillus subtilis [2] = assay: Antibacterial activity against Bacillus subtilis ATCC 6633 at 4 mg/ml after 24 hrs by agar diffusion test; assay type: functional, organism-based; how it was run: as §1
Micrococcus luteus [3] = assay: Antibacterial activity against Micrococcus luteus ATCC 9631 at 4 mg/ml after 24 hrs by agar diffusion test; assay type: functional, organism-based; how it was run: as §1
Micrococcus luteus [4] = assay: Antibacterial activity against Sarcina lutea ATCC 9341 at 20 mg/ml after 24 hrs by agar diffusion test; assay type: functional, organism-based; how it was run: as §1
Micrococcus luteus [5] = assay: Antibacterial activity against Sarcina lutea ATCC 9341 at 4 mg/ml after 24 hrs by agar diffusion test; assay type: functional, organism-based; how it was run: as §1
Priestia megaterium [6] = assay: Antibacterial activity against Bacillus megaterium NRRL 1353895 at 20 mg/ml after 24 hrs by agar diffusion test; assay type: functional, organism-based; how it was run: as §1
Bacillus [7] = assay: Antibacterial activity against Bacillus idosus B 241 at 20 mg/ml after 24 hrs by agar diffusion test; assay type: functional, organism-based; how it was run: as §1
Bacillus cereus [8] = assay: Antibacterial activity against Bacillus cereus ATCC 11778 at 20 mg/ml after 24 hrs by agar diffusion test; assay type: functional, organism-based; how it was run: as §1
Micrococcus luteus [9] = assay: Antibacterial activity against Micrococcus luteus ATCC 9631 at 20 mg/ml after 24 hrs by agar diffusion test; assay type: functional, organism-based; how it was run: as §1
Acinetobacter johnsonii [10] = assay: Antibacterial activity against Acinetobacter johnsonii ATCC 17909 at 4 mg/ml after 24 hrs by agar diffusion test; assay type: functional; how it was run: as §1
Bacillus cereus [11] = assay: Antibacterial activity against Bacillus cereus ATCC 11778 at 4 mg/ml after 24 hrs by agar diffusion test; assay type: functional, organism-based; how it was run: as §1
Bacillus subtilis [12] = assay: Antibacterial activity against Bacillus subtilis ATCC 6633 at 20 mg/ml after 24 hrs by agar diffusion test; assay type: functional, organism-based; how it was run: as §1
Acinetobacter johnsonii [13] = assay: Antibacterial activity against Acinetobacter johnsonii ATCC 17909 at 20 mg/ml after 24 hrs by agar diffusion test; assay type: functional; how it was run: as §1
Priestia megaterium [14] = assay: Antibacterial activity against Bacillus megaterium NRRL 1353895 at 4 mg/ml after 24 hrs by agar diffusion test; assay type: functional, organism-based; how it was run: as §1
Bacillus mycoides [15] = assay: Antibacterial activity against Bacillus mycoides DSMZ 274 at 20 mg/ml after 24 hrs by agar diffusion test; assay type: functional, organism-based; how it was run: as §1
Bacillus [16] = assay: Antibacterial activity against Bacillus idosus B 241 at 4 mg/ml after 24 hrs by agar diffusion test; assay type: functional, organism-based; how it was run: as §1
Candida tropicalis = assay: Antifungal activity against Candida tropicalis ATCC 20336 at 25 mg/ml after 72 hrs by agar diffusion test; assay type: functional; conditions: ATCC 20336, 72 h, read-out: DIZ
How it was run: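 Yeast grown on yeast peptone dextrose agar; wells cut in the seeded agar are filled with compound solution in DMSO. Read-out is the diameter of the clear inhibition zone.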

Saccharomyces cerevisiae = assay: Antifungal activity against Saccharomyces cerevisiae ATCC 9763 at 12.5 mg/ml after 72 hrs by agar diffusion test; assay type: functional; conditions: ATCC 9763, 72 h, read-out: DIZ
How it was run: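 Agar diffusion: yeasts grown on yeast peptone dextrose agar and fungi on potato dextrose agar. Wells are filled with […] of compound solution in DMSO at various concentrations, and the clear-zone diameter is measured. Bracketed values give the lowest concentration (mg/ml) that produces a zone >11 mm. A first screen is run at 50 mg/ml.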

**Q.** How did the inhibition zone (IZ) (Bacillus mycoides [1]) turn out when GENTAMICIN was run?
**A.** 28 mm

**Q.** What about the inhibition zone (IZ) (Bacillus subtilis [2]) of the same compound?
**A.** 27 mm

**Q.** What about the inhibition zone (IZ) (Micrococcus luteus [3]) of the same compound?
**A.** 28 mm

**Q.** What about the inhibition zone (IZ) (Micrococcus luteus [4]) of the same compound?
**A.** 34 mm

**Q.** And the inhibition zone (IZ) (Micrococcus luteus [5])?
**A.** 28 mm

**Q.** What about the inhibition zone (IZ) (Priestia megaterium [6]) of the same compound?
**A.** 36 mm

**Q.** What about the inhibition zone (IZ) (Bacillus [7]) of the same compound?
**A.** 35 mm

**Q.** What about the inhibition zone (IZ) (Bacillus cereus [8]) of the same compound?
**A.** 29 mm

**Q.** What about the inhibition zone (IZ) (Micrococcus luteus [9]) of the same compound?
**A.** 38 mm

**Q.** What about the inhibition zone (IZ) (Acinetobacter johnsonii [10]) of the same compound?
**A.** 31 mm

**Q.** What about the inhibition zone (IZ) (Bacillus cereus [11]) of the same compound?
**A.** 26 mm

**Q.** And the inhibition zone (IZ) (Bacillus subtilis [12])?
**A.** 30 mm

**Q.** And the inhibition zone (IZ) (Acinetobacter johnsonii [13])?
**A.** 39 mm

**Q.** And the inhibition zone (IZ) (Priestia megaterium [14])?
**A.** 30 mm

**Q.** What about the inhibition zone (IZ) (Bacillus mycoides [15]) of the same compound?
**A.** 32 mm

**Q.** What about the inhibition zone (IZ) (Bacillus [16]) of the same compound?
**A.** 29 mm

**Q.** For `OC(Cn1cncn1)(Cn1cncn1)c1ccc(F)cc1F` [FLUCONAZOLE], which zone of inhibition at 25000 µg/mL (Candida tropicalis) is on record?
**A.** 35 mm

**Q.** Which zone of inhibition at 12500 µg/mL (Saccharomyces cerevisiae) does the source give for `CCC(C)n1ncn(-c2ccc(N3CCN(c4ccc(OCC5COC(Cn6cncn6)(c6ccc(Cl)cc6Cl)O5)cc4)CC3)cc2)c1=O` (stereo not drawn) [ITRACONAZOLE] here?
**A.** 30 mm
